The test system of experiment [1] is Mus musculus. As to the kind of experiment: Hypolipidemic activity in KM mouse model of Triton WR 1339-induced hyperlipidemia assessed as reduction in serum TC level at 0.362 mmol/Kg, IG administered for 1 week and measured on day 7. The experiment is classed as functional, organism-based. The note with it: time 1.0 weeks.
In experiment [2] the test system is Mus musculus. As to the kind of experiment: Hypolipidemic activity in KM mouse model of Triton WR 1339-induced hyperlipidemia assessed as reduction in serum TG level at 0.362 mmol/Kg, IG administered for 1 week and measured on day 7. Particulars: time 1.0 weeks. The experiment is classed as functional, organism-based.
Experiment [3] deals with Mus musculus. The experiment is described as follows: Hypolipidemic activity in KM mouse model of Triton WR 1339-induced hyperlipidemia assessed as reduction in serum MDA level at 0.362 mmol/Kg, IG administered for 1 week and measured on day 7. The experiment is classed as functional, organism-based. Particulars: time 1.0 weeks.
In experiment [4] the test system is Mus musculus. As to the kind of experiment: Hypolipidemic activity in mouse model of HFD-induced hyperlipidemia assessed as reduction in serum TG level at 13 mg/kg, IG. The experiment is classed as functional, organism-based. A digest of the protocol: (§1)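 Mice with high-fat-diet-induced hyperlipidemia, given 67 or 13 mg/kg intragastrically. Serum was assayed for TC, TG, HDL-C and LDL-C, for SOD, GSH-PX and MDA, for IL-6 and TNF-α, and for AST and ALT. Values were compared with the model group. n = 12 per group; mean ± SEM.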

For experiment [5], the system named is Mus musculus. The experiment is described as follows: Hypolipidemic activity in mouse model of HFD-induced hyperlipidemia assessed as reduction in serum LDL-C level at 13 mg/kg, IG. The experiment is classed as functional, organism-based. A digest of the protocol:
as §1

In experiment [6] the test system is Mus musculus. The experiment is described as follows: Hypolipidemic activity in mouse model of HFD-induced hyperlipidemia assessed as reduction in serum TC level at 13 mg/kg, IG. It is filed as functional, organism-based. A digest of the protocol:
as §1

The subject of experiment [7] is Mus musculus. As to the kind of experiment: Antioxidant activity in mouse model of HFD-induced hyperlipidemia assessed as increase in GSH-PX level at 13 mg/kg, IG. The experiment is classed as functional, organism-based. A digest of the protocol:
as §1

Experiment [8] relates to Mus musculus. The experiment is described as follows: Antioxidant activity in mouse model of HFD-induced hyperlipidemia assessed as decrease in MDA level at 13 mg/kg, IG. It is filed as functional, organism-based. A digest of the protocol: as §1
Experiment [9] relates to Mus musculus. The experiment is described as follows: Hepatoprotective activity against mouse model of HFD-induced hyperlipidemia assessed as decrease in AST level at 13 mg/kg, IG. It is filed as functional, organism-based. A digest of the protocol:
as §1

The test system of experiment [10] is Mus musculus. As to the kind of experiment: Hepatoprotective activity against mouse model of HFD-induced hyperlipidemia assessed as decrease in ALT level at 13 mg/kg, IG. The experiment is classed as functional, organism-based. A digest of the protocol: as §1
Experiment [11] relates to Mus musculus. The experiment is described as follows: Hypolipidemic activity in mouse model of HFD-induced hyperlipidemia assessed as reduction in number of lipid droplets in liver at 13 mg/kg, IG by oil red-O staining based assay. It is filed as functional, organism-based. A digest of the protocol:
(§2)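 Livers from mice with high-fat-diet-induced hyperlipidemia, dosed intragastrically at 67 or 13 mg/kg. Liver sections were stained for lipid (oil red O; Sudan III with hematoxylin, 100×), and relative hepatic lipid accumulation was quantified. Mean of six independent experiments ± SEM, compared with the model group.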

Experiment [12] has as its system Mus musculus. The experiment is described as follows: Upregulation of PPAR-alpha expression in mouse model of HFD-induced hyperlipidemia at 13 mg/kg, IG by Western blot analysis. It is filed as functional, organism-based. A digest of the protocol:
(§3)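 Hepatic PPAR-α expression measured in liver tissue of mice with high-fat-diet-induced hyperlipidemia, dosed intragastrically at 67 or 13 mg/kg. Compared with the model group. n = 6; mean ± SEM.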

In experiment [13] the test system is Mus musculus. As to the kind of experiment: Hypolipidemic activity in mouse model of HFD-induced hyperlipidemia assessed as increase in serum HDL-C level at 13 mg/kg, IG relative to control. It is filed as functional. A digest of the protocol:
as §1

Experiment [14] relates to Mus musculus. As to the kind of experiment: Hypolipidemic activity in KM mouse model of Triton WR 1339-induced hyperlipidemia assessed as reduction in serum TG level at 0.121 mmol/Kg, IG administered for 1 week and measured on day 7 relative to control. It is filed as functional. The arrangement: scale not given: the % may be the effect or the level left. Particulars: time 1 weeks.

Experiment [15] relates to Mus musculus. As to the kind of experiment: Hypolipidemic activity in KM mouse model of Triton WR 1339-induced hyperlipidemia assessed as reduction in serum TG level at 0.362 mmol/Kg, IG administered for 1 week and measured on day 7 relative to control. The experiment is classed as functional. The arrangement: scale not given: the % may be the effect or the level left. Particulars: time 1 weeks.

The test system of experiment [16] is Mus musculus. The experiment is described as follows: Hypolipidemic activity in KM mouse model of Triton WR 1339-induced hyperlipidemia assessed as reduction in serum TG level at 1.086 mmol/Kg, IG administered for 1 week and measured on day 7 relative to control. The experiment is classed as functional. The arrangement: scale not given: the % may be the effect or the level left. The note with it: time 1 weeks.

In experiment [17] the test system is Mus musculus. As to the kind of experiment: Hypolipidemic activity in KM mouse model of Triton WR 1339-induced hyperlipidemia assessed as reduction in serum TC level at 0.121 mmol/Kg, IG administered for 1 week and measured on day 7 relative to control. The note with it: time 1 weeks. It is filed as functional. The arrangement: scale not given: the % may be the effect or the level left.

Experiment [18] relates to Mus musculus. The experiment is described as follows: Hypolipidemic activity in KM mouse model of Triton WR 1339-induced hyperlipidemia assessed as reduction in serum TC level at 0.362 mmol/Kg, IG administered for 1 week and measured on day 7 relative to control. The note with it: time 1 weeks. The arrangement: scale not given: the % may be the effect or the level left. The experiment is classed as functional.

Experiment [19] relates to Mus musculus. The experiment is described as follows: Hypolipidemic activity in KM mouse model of Triton WR 1339-induced hyperlipidemia assessed as reduction in serum TC level at 1.086 mmol/Kg, IG administered for 1 week and measured on day 7 relative to control. It is filed as functional. The note with it: time 1 weeks. The arrangement: scale not given: the % may be the effect or the level left.

Experiment [20] relates to Mus musculus. The experiment is described as follows: Hypolipidemic activity in KM mouse model of Triton WR 1339-induced hyperlipidemia assessed as reduction in serum TG level administered IG for 1 week and measured on day 7. The experiment is classed as functional, organism-based. Particulars: time 1.0 weeks.
In experiment [21] the test system is Mus musculus. As to the kind of experiment: Hypolipidemic activity in KM mouse model of Triton WR 1339-induced hyperlipidemia assessed as reduction in serum TC level administered IG for 1 week and measured on day 7 relative to control. It is filed as functional, organism-based. The note with it: time 1.0 weeks.
Experiment [22] concerns Mus musculus. The experiment is described as follows: Hypolipidemic activity in mouse model of HFD-induced hyperlipidemia assessed as reduction in serum TG level at 67 mg/kg, IG. The experiment is classed as functional, organism-based. A digest of the protocol: as §1
The subject of experiment [23] is Mus musculus. The experiment is described as follows: Hypolipidemic activity in mouse model of HFD-induced hyperlipidemia assessed as reduction in serum LDL-C level at 67 mg/kg, IG. The experiment is classed as functional, organism-based. A digest of the protocol: as §1
Experiment [24] relates to Mus musculus. The experiment is described as follows: Hypolipidemic activity in mouse model of HFD-induced hyperlipidemia assessed as reduction in serum TC level at 67 mg/kg, IG. It is filed as functional, organism-based. A digest of the protocol:
as §1

Experiment [25] deals with Mus musculus. As to the kind of experiment: Antioxidant activity in mouse model of HFD-induced hyperlipidemia assessed as increase in SOD level at 67 mg/kg, IG. The experiment is classed as functional, organism-based. A digest of the protocol: as §1
Experiment [26] deals with Mus musculus. As to the kind of experiment: Antioxidant activity in mouse model of HFD-induced hyperlipidemia assessed as increase in GSH-PX level at 67 mg/kg, IG. The experiment is classed as functional, organism-based. A digest of the protocol: as §1
In experiment [27] the test system is Mus musculus. As to the kind of experiment: Antioxidant activity in mouse model of HFD-induced hyperlipidemia assessed as decrease in MDA level at 67 mg/kg, IG. It is filed as functional, organism-based. A digest of the protocol:
as §1

The test system of experiment [28] is Mus musculus. As to the kind of experiment: Antiinflammatory activity against mouse model of HFD-induced hyperlipidemia assessed as decrease in TNF-alpha level at 67 mg/kg, IG. The experiment is classed as functional, organism-based. A digest of the protocol:
as §1

Experiment [29] relates to Mus musculus. As to the kind of experiment: Antiinflammatory activity against mouse model of HFD-induced hyperlipidemia assessed as decrease in IL-6 level at 67 mg/kg, IG. It is filed as functional, organism-based. A digest of the protocol: as §1
For experiment [30], the system named is Mus musculus. The experiment is described as follows: Hepatoprotective activity against mouse model of HFD-induced hyperlipidemia assessed as decrease in AST level at 67 mg/kg, IG. The experiment is classed as functional, organism-based. A digest of the protocol: as §1
In experiment [31] the test system is Mus musculus. The experiment is described as follows: Hepatoprotective activity against mouse model of HFD-induced hyperlipidemia assessed as decrease in ALT level at 67 mg/kg, IG. It is filed as functional, organism-based. A digest of the protocol: as §1
Experiment [32] relates to Mus musculus. The experiment is described as follows: Hypolipidemic activity in mouse model of HFD-induced hyperlipidemia assessed as reduction in number of lipid droplets in liver at 67 mg/kg, IG by oil red-O staining based assay. The experiment is classed as functional, organism-based. A digest of the protocol:
as §2

For experiment [33], the system named is Mus musculus. The experiment is described as follows: Upregulation of PPAR-alpha expression in mouse model of HFD-induced hyperlipidemia at 67 mg/kg, IG by Western blot analysis. It is filed as functional, organism-based. A digest of the protocol:
as §3

Experiment [34] has as its system Mus musculus. The experiment is described as follows: Hypolipidemic activity in mouse model of HFD-induced hyperlipidemia assessed as increase in serum HDL-C level at 67 mg/kg, IG relative to control. The experiment is classed as functional. A digest of the protocol:
as §1

The text below walks through data of ChEMBL document CHEMBL4819043, “1,3-Benzodioxole-based fibrate derivatives as potential hypolipidemic and hepatoprotective agents” (2021).

SMILES strings stand for the structures. The source made the active and inactive calls. No cut-off for these calls is given here.

`CCOC(=O)COc1ccc2c(c1)OCO2`: the result in the experiment with Mus musculus [1] was Active.

Consider `O=C(CCCCOc1ccc2c(c1)OCO2)Oc1ccc2c(c1)OCO2`, for which the result in the experiment on Mus musculus [2], with Mus musculus [1] and with Mus musculus [3] was Active.

Turning to `O=C(O)CCCCOc1ccc2c(c1)OCO2`, the result in the experiment on Mus musculus [2] and in the experiment with Mus musculus [1] was Active.

As to `CCOC(=O)CCCCOc1ccc2c(c1)OCO2`, the outcome with Mus musculus [1] was Active.

`O=C(O)CCCCCOc1ccc2c(c1)OCO2`: the result in the experiment with Mus musculus [2] and in the experiment with Mus musculus [1] was Active.

On to `O=C(COc1ccc2c(c1)OCO2)Oc1ccc2c(c1)OCO2`, for which the outcome with Mus musculus [2] and with Mus musculus [1] was Active.

In the case of `CC(C)OC(=O)C(C)(C)Oc1ccc(C(=O)c2ccc(Cl)cc2)cc1` [FENOFIBRATE], the result with Mus musculus [4], with Mus musculus [5], in the experiment on Mus musculus [7], with Mus musculus [11] and in the experiment on Mus musculus [12] was Active. Besides, the outcome with Mus musculus [6], in the experiment with Mus musculus [8], in the experiment on Mus musculus [9] and in the experiment on Mus musculus [10] was inactive. Moreover, the Activity with Mus musculus [13] turned out to be 20%.

For `O=C(O)COc1ccc2c(c1)OCO2`, in the experiment on Mus musculus [2], the outcome was Active.

Consider `CCOC(=O)CCCOc1ccc2c(c1)OCO2`, for which the result with Mus musculus [2] and in the experiment with Mus musculus [1] was Active.

Turning to `O=C(CCCCCOc1ccc2c(c1)OCO2)Oc1ccc2c(c1)OCO2`, the result with Mus musculus [2], in the experiment with Mus musculus [1], in the experiment on Mus musculus [3], with Mus musculus [22], in the experiment with Mus musculus [23] and with Mus musculus [24] was Active. In addition, the result in the experiment with Mus musculus [25], in the experiment on Mus musculus [26], in the experiment on Mus musculus [27], in the experiment with Mus musculus [28], with Mus musculus [29] and in the experiment with Mus musculus [30] was Active. The result with Mus musculus [31], with Mus musculus [32] and in the experiment with Mus musculus [33] was Active. Also, the Activity is 10.4% in the experiment on Mus musculus [14]; 68.8% in the experiment on Mus musculus [15]; 74.1% with Mus musculus [16]; 14.3% with Mus musculus [17]; 67.3% in the experiment on Mus musculus [18]; 70.1% with Mus musculus [19]. In addition, the Activity entry with Mus musculus [20] was “Dose-Dependent Effect”; in the experiment with Mus musculus [21] it was “Dose-Dependent Effect”; in the experiment with Mus musculus [34], 15%.

Regarding `O=C(CCCOc1ccc2c(c1)OCO2)Oc1ccc2c(c1)OCO2`, the outcome with Mus musculus [2] and in the experiment with Mus musculus [1] was Active.

For `CCOC(=O)CCCCCOc1ccc2c(c1)OCO2`, the result in the experiment on Mus musculus [2] and with Mus musculus [1] was Active.
